In ChEMBL document CHEMBL1275461, “Early bactericidal activity and pharmacokinetics of the diarylquinoline TMC207 in treatment of pulmonary tuberculosis” (Antimicrob Agents Chemother, 2008):

Assays:
[1] = tested on: Mycobacterium tuberculosis; experiment: Bactericidal activity against Mycobacterium tuberculosis in pulmonary tuberculosis patient assessed as reduction in sputum bacterial count at 300 mg/kg, po once daily measured after 4 days; type: functional
Method in brief: (§1)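 Hospitalized treatment-naïve smear-positive patients took oral doses once daily, observed, after breakfast. Sputum was pooled over 16 h overnight at baseline, after each of the 7 dosing days, and on the night after the first standard-therapy dose. Sputum was stirred, digested with dithiothreitol for 20 min at room temperature, and diluted 10-fold. Dilutions were plated in quadruplicate on selective 7H11 agar and counted after 3-4 weeks at 37°C at 20-200 colonies. The read-out was change in log10 CFU/ml from baseline, with a count of 0 set to log 0.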

[2] = tested on: Mycobacterium tuberculosis; experiment: Bactericidal activity against Mycobacterium tuberculosis in pulmonary tuberculosis patient assessed as reduction in sputum bacterial count at 300 mg/kg, po once daily measured after 5 days; type: functional; method in brief: as §1
Homo sapiens [3] = experiment: Toxicity in pulmonary tuberculosis patient assessed as hemoptysis at 300 mg/kg, po once daily; type: organism-based; parameters: dose 300 mg/kg, route oral; conditions: in vivo
Homo sapiens [4] = experiment: Cardiotoxicity in pulmonary tuberculosis patient assessed as increase in QT interval at 300 mg/kg, po once daily for 7 days; type: toxicity, organism-based; parameters: dose 300 mg/kg, route oral; conditions: in vivo, 168 h
[5] = tested on: Mycobacterium tuberculosis; experiment: Bactericidal activity against Mycobacterium tuberculosis in pulmonary tuberculosis patient assessed as reduction in sputum bacterial count at 300 mg/kg, po once daily measured after 7 days; type: functional; method in brief: as §1
[6] = tested on: Mycobacterium tuberculosis; experiment: Bactericidal activity against Mycobacterium tuberculosis in pulmonary tuberculosis patient assessed as reduction in sputum bacterial count at 300 […], po once daily measured after 2 days; type: functional; method in brief: as §1
[7] = tested on: Mycobacterium tuberculosis; experiment: Bactericidal activity against Mycobacterium tuberculosis in pulmonary tuberculosis patient assessed as reduction in sputum bacterial count at 300 mg/kg, po once daily measured after 6 days; type: functional; method in brief: as §1
[8] = tested on: Mycobacterium tuberculosis; experiment: Bactericidal activity against Mycobacterium tuberculosis in pulmonary tuberculosis patient assessed as reduction in sputum bacterial count at 300 […], po once daily measured after 3 days; type: functional; method in brief: as §1
[9] = tested on: Mycobacterium tuberculosis; experiment: Bactericidal activity against Mycobacterium tuberculosis in pulmonary tuberculosis patient assessed as reduction in sputum bacterial count at 300 mg/kg, po once daily measured on day 8 after starting standard TB therapy; type: functional; method in brief: as §1
[10] = tested on: Mycobacterium tuberculosis; experiment: Bactericidal activity against Mycobacterium tuberculosis in pulmonary tuberculosis patient assessed as reduction in sputum bacterial count at 300 […], po once daily measured after 1 day; type: functional; method in brief: as §1
Homo sapiens [11] = experiment: Cardiotoxicity in pulmonary tuberculosis patient assessed as increase in QT interval at 600 mg/kg, po once daily for 7 days; type: toxicity, organism-based; parameters: dose 600 mg/kg, route oral; conditions: in vivo, 168 h
[12] = tested on: Mycobacterium tuberculosis; experiment: Bactericidal activity against Mycobacterium tuberculosis in pulmonary tuberculosis patient assessed as reduction in sputum bacterial count at 600 […], po once daily measured after 1 day; type: functional; method in brief: as §1
[13] = tested on: Mycobacterium tuberculosis; experiment: Bactericidal activity against Mycobacterium tuberculosis in pulmonary tuberculosis patient assessed as reduction in sputum bacterial count at 600 mg/kg, po once daily measured after 4 days; type: functional; method in brief: as §1
[14] = tested on: Mycobacterium tuberculosis; experiment: Bactericidal activity against Mycobacterium tuberculosis in pulmonary tuberculosis patient assessed as reduction in sputum bacterial count at 600 mg/kg, po once daily measured on day 8 after starting standard TB therapy; type: functional; method in brief: as §1
[15] = tested on: Mycobacterium tuberculosis; experiment: Bactericidal activity against Mycobacterium tuberculosis in pulmonary tuberculosis patient assessed as reduction in sputum bacterial count at 600 mg/kg, po once daily measured after 3 days; type: functional; method in brief: as §1
[16] = tested on: Mycobacterium tuberculosis; experiment: Bactericidal activity against Mycobacterium tuberculosis in pulmonary tuberculosis patient assessed as reduction in sputum bacterial count at 600 mg/kg, po once daily measured after 7 days; type: functional; method in brief: as §1
[17] = tested on: Mycobacterium tuberculosis; experiment: Bactericidal activity against Mycobacterium tuberculosis in pulmonary tuberculosis patient assessed as reduction in sputum bacterial count at 600 mg/kg, po once daily measured after 2 days; type: functional; method in brief: as §1
[18] = tested on: Mycobacterium tuberculosis; experiment: Bactericidal activity against Mycobacterium tuberculosis in pulmonary tuberculosis patient assessed as reduction in sputum bacterial count at 600 mg/kg, po once daily measured after 6 days; type: functional; method in brief: as §1

## NNC(=O)c1ccncc1 [ISONIAZID]
[1]
  log10CFU/ml: -1.32
[2]
  log10CFU/ml: -1.41
Homo sapiens [3]
  Activity: 13.3%
Homo sapiens [4]
  Time: 20.2 ms
[5]
  log10CFU/ml: -1.88
[6]
  log10CFU/ml: -0.57
[7]
  log10CFU/ml: -1.68
[8]
  log10CFU/ml: -1.34
[9]
  log10CFU/ml: -1.94
[10]
  log10CFU/ml: -0.43

## CO[C@H]1/C=C/O[C@@]2(C)Oc3c(C)c(O)c4c(O)c(c(/C=N/N5CCN(C)CC5)c(O)c4c3C2=O)NC(=O)/C(C)=C\C=C\[C@H](C)[C@H](O)[C@@H](C)[C@@H](O)[C@@H](C)[C@H](OC(C)=O)[C@@H]1C [RIFAMPIN]
Homo sapiens [11]
  Time: 13 ms
[12]
  log10CFU/ml: -0.28
[13]
  log10CFU/ml: -1.17
[14]
  log10CFU/ml: -1.82
[15]
  log10CFU/ml: -0.89
[16]
  log10CFU/ml: -1.7
[17]
  log10CFU/ml: -0.88
[18]
  log10CFU/ml: -1.55
